Test results from ChEMBL document CHEMBL1124079, “Methotrexate analogues. 31. Meta and ortho isomers of aminopterin, compounds with a double bond in the side chain, and a novel analogue modified at the alpha-carbon: chemical and in vitro biological studies” (J Med Chem, 1988).
Blank lines part the entries; values can stand above or below the compound they belong to.

Columns and labels:
L1210 ( R81) [1] = assay: Inhibitory activity against L1210/R81 cells; format: functional, cell-based; conditions: Mus musculus
L1210 [2] = assay: Inhibitory activity against L1210 cells; format: functional, cell-based; conditions: Mus musculus
Dihydrofolate reductase [3] = target: T1, Dihydrofolate reductase (Mus musculus, UniProt P00375); assay: Inhibitory activity against dihydrofolate reductase(DHFR)
T1 sequence (P00375 whole entry): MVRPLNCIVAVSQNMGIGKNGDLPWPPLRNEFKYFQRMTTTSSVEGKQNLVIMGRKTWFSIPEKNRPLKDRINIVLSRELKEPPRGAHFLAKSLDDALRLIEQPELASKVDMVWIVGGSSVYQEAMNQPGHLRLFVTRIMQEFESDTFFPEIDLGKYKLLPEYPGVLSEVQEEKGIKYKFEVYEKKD
Procedure, shortened: (§1)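 DHFR purified from L1210 murine leukemia cells by affinity chromatography on MTX-Sepharose, then used as the enzyme source for inhibitor titration; IC50 read from the enzyme-activity titration curve.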

L1210 [4] = assay: Inhibitory activity against cultured L1210 cells; conditions: Mus musculus
L1210 [5] = assay: Growth inhibitory activity against cultured L1210 cells; format: functional, cell-based; conditions: Mus musculus
L1210 ( R81) [6] = assay: Inhibition of the growth of the MTX-resistant L1210/R81 cell line; format: functional, cell-based; conditions: Mus musculus
[7] = target: T2, Dihydrofolate reductase (Mus musculus) (UniProt P00375); assay: Inhibitory activity against dihydrofolate reductase(DHFR) isolated from L1210 murine leukemia cells at 50 uM; format: cell-free
T2 sequence (whole entry): T1 sequence (P00375 whole entry)

L1210 [8] = assay: Inhibitory activity against growth of mouse L1210 leukemia cells; format: functional, cell-based
Dihydrofolate reductase [9] = target: T1, Dihydrofolate reductase; assay: Inhibitory activity against dihydrofolate reductase(DHFR) isolated from L1210 murine leukemia cells; format: cell-free; procedure, shortened: as §1

IC50 (L1210 ( R81) [1]): 180 µM
IC50 (L1210 [2]): 12 µM
IC50 (Dihydrofolate reductase [3]): 0.038 µM
SMILES: CN(Cc1cnc2nc(N)nc(N)c2n1)c1ccc(C(=O)N(CCC(=O)O)CC(=O)O)cc1

SMILES: CN(Cc1cnc2nc(N)nc(N)c2n1)c1ccc(C(=O)N[C@@H](CCC(=O)O)C(=O)O)cc1 [METHOTREXATE]
IC50 (L1210 [4]): 0.005 µM

IC50 (L1210 [5]): 0.35 µM
IC50 (L1210 ( R81) [6]): > 300 µM
IC50 (Dihydrofolate reductase [3]): 32 µM
SMILES: CN(Cc1cnc2nc(N)nc(N)c2n1)c1ccc(C(=O)NC(C/C=C/C(=O)O)C(=O)O)cc1 (centres undefined)

inhibition [7]: 20%
IC50 (L1210 [8]): 64 µM
SMILES: Nc1nc(N)c2nc(CNc3ccccc3C(=O)NC(CCC(=O)O)C(=O)O)cnc2n1 (centres undefined)

IC50 (L1210 [5]): 0.031 µM
IC50 (Dihydrofolate reductase [3]): 46 µM
SMILES: Nc1nc(N)c2nc(CNc3ccc(C(=O)NC(C/C=C/C(=O)O)C(=O)O)cc3)cnc2n1 (centres undefined)

IC50 (Dihydrofolate reductase [9]): 200 µM
IC50 (L1210 [8]): 1.5 µM
SMILES: Nc1nc(N)c2nc(CNc3cccc(C(=O)NC(CCC(=O)O)C(=O)O)c3)cnc2n1 (centres undefined)

SMILES: Nc1nc(N)c2nc(CNc3ccc(C(=O)N[C@@H](CCC(=O)O)C(=O)O)cc3)cnc2n1 [AMINOPTERIN]
IC50 (Dihydrofolate reductase [9]): 0.002 µM
